Bioassay records: PubChem, The Scripps Research Institute Molecular Screening Center
TAAR1 agonist – human TAAR1 agonism. Q96RJ0. CHO RD-HGA16 TAAR1, Fluo-8 calcium fluorescence; vehicle wells 0%, saturating PEA agonist 100%. activation, % at 3 µM. 360,000 compounds, 0.99% hits. AID 624467;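 active means activation above the mean activation of all test compounds in the run plus 3 SD, cut at about 38% in these data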
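Assay system: CHO-derived RD-HGA16 cells with stable Gα16 and human TAAR1; timing: 17-24 h seeding, 75 min 37 °C dye, 30 min RT; read-out: % activation from peak over basal fluorescence ratio, DMSO-to-PEA scaled; measured by: kinetic Fluo-8 calcium fluorescence; benchmarks: low control DMSO, high control PEA (EC100); doses: 3 µM single concentration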
OXTR agonist – human OXTR agonism | CHO-OTR cells, Fluo-8 calcium fluorescence; normalized: DMSO 0%, oxytocin 100% | activation, % at 3 µM | 320,000 compounds, 0.32% hits | AID 2435;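 active means activation above the mean of all tested compounds plus 3 SD, cutoff set per screening run, cut at about 20% in these data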;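 further: peak over basal fluorescence ratio from a 100 s FLIPR kinetic read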
Target sequence (P30559 whole entry, looked up): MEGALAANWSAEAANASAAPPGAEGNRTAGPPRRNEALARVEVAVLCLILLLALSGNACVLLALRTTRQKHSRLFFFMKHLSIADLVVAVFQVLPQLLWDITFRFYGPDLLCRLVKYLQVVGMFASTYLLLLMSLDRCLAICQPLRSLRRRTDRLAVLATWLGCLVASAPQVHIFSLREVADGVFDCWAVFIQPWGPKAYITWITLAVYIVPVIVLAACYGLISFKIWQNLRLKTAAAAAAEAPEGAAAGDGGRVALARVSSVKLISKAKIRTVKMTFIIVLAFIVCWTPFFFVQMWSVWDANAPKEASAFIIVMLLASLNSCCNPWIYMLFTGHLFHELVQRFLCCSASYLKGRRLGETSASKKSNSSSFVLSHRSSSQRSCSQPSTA
V1R ag counter – counter-screen for oxytocin receptor agonists: human V1a receptor agonists. CHO-V1R cells, Fluo-8 calcium fluorescence, agonist mode; 0% DMSO, 100% 3 nM vasopressin. activation, % at 3 µM. 320,000 compounds, 0.25% hits. AID 2797;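 active means activation above the mean activation of all tested compounds plus 3 SD, per screening run, cut at about 20% in these data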;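 further: signal is peak over basal fluorescence ratio across a 100 second FLIPR read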
Target sequence (P37288 whole entry, looked up): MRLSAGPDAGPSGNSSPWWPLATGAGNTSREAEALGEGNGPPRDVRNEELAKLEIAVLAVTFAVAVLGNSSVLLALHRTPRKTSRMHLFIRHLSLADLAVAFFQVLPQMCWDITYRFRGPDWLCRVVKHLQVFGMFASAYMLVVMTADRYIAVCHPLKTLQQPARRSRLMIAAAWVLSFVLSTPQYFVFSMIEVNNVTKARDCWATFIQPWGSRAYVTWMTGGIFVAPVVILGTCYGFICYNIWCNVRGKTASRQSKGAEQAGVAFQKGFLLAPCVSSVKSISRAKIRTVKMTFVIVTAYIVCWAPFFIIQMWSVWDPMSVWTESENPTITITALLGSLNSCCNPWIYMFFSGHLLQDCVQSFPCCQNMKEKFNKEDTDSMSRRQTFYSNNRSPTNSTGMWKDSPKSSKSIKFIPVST
TAAR1 antagonist – human TAAR1 antagonism | Q96RJ0 | CHO RD-HGA16 TAAR1, Fluo-8 calcium fluorescence, antagonist | inhibition, % at 3 µM | 360,000 compounds, 1.5% hits | AID 624466;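 active means inhibition above a per-plate cutoff, the mean inhibition of test compounds on that plate plus 3 SD, cut at about 49% in these data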;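 further: 0% = DMSO plus EC80 beta-PEA response and 100% = DMSO alone without agonist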
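Assay system: RD-HGA16 CHO cells with stable hTAAR1 and Gα16 / Reagent: EC80 β-phenethylamine stimulus / Doses: 3 µM, single point / Timing: dye loading 75 min at 37 °C, then 30 min room temperature / Measured by: Fluo-8 intracellular calcium dye fluorescence, real-time kinetic reads / Controls: vehicle wells and EC80 agonist wells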
OXTR potentiate – potentiates the human oxytocin receptor response; P30559; CHO-OTR cells, Fluo-8 calcium fluorescence, potentiator mode; 0% = oxytocin EC15, 100% = EC100; activation, % at 3 µM; 320,000 compounds, 0.061% hits; AID 2445;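 active means activation above that plate's cutoff, the mean activation of tested compounds plus 3 SD, cut at about 6.6% in these data, passing the limit was not always enough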;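 further: 100% uses oxytocin at 75 nM as the full agonist control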
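Assay system: CHO cell line stably expressing human OTR | Also added: Oxytocin at about EC15, sub-maximal agonist stimulus | Times: Compound 6 min at room temperature before oxytocin, 100 s read | Measured by: Fluo-8 intracellular calcium fluorescence, ex 470-495, em 515-575 nm | Controls: EC15 oxytocin alone as 0%, 75 nM oxytocin as 100%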
TAAR1 nonsel count – nonselective antagonist in TAAR1 antagonist counter-screen | shares compounds with TAAR1 antagonist | counterscreen cell line, calcium fluorescence, antagonist mode | inhibition, % at 3 µM | 2,400 compounds, 77% hits | AID 651780; in the data active means inhibition above about 22%;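 further: CHO-Ga16 host cells stimulated with ATP at an EC80 level; 0% = agonist EC80 plus vehicle and 100% = vehicle without agonist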
TAAR1 antag conf – confirmation of human TAAR1 antagonists; shares compounds with TAAR1 antagonist; TAAR1-expressing cells, fluorescence antagonist read-out; inhibition, % at 3 µM; 2,400 compounds, 40% hits; in the data active means inhibition above about 49%;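 further: CHO-Ga16 host cells challenged with agonist PEA near its EC80; 0% = agonist at EC80 plus vehicle and 100% = vehicle with no agonist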
Ga16 nonsel ag – nonselective Ga16 agonism, counter-screen; shares compounds with TAAR1 antagonist; Ga16-expressing cells, calcium fluorescence, agonist counterscreen; activation, % at 3 µM; 2,400 compounds, 18% hits; AID 651953; in the data active means activation above about 12%;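 further: 0% = vehicle wells and 100% = saturating stimulus response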
TAAR1 ag count – counter-screen for human TAAR1 antagonists: TAAR1 agonists; shares compounds with TAAR1 antagonist; hTAAR1 cell line, fluorescence activation, agonist mode; activation, % at 3 µM; 2,400 compounds, 2% hits; AID 651955; in the data active means activation above about 37%;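 further: CHO cells stably expressing TAAR1 with calcium dye readout; 0% = DMSO vehicle and 100% = full agonist response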
* = called active by the depositor; x = no result shown. A selection: hits, their analogues and other compounds. The true share with any hit is near 2.3%.

SMILES	TAAR1 agonist	OXTR agonist	V1R ag counter	TAAR1 antagonist	OXTR potentiate	TAAR1 nonsel count	TAAR1 antag conf	Ga16 nonsel ag	TAAR1 ag count
CC(C)c1nc2scc(-c3ccc(Cl)cc3)c2c(=O)n1N	3.4	6.9	1.2	65.6*	-5.5	31.6*	39.2	5.8	0.3
Cc1ccc(S(=O)(=O)N2[C@@H](c3ccc(Br)cc3)C(C(=O)O)=CC[C@H]2c2ccc(Cl)cc2)cc1	3.7	0.0	0.7	67.8*	-7.5	17.9	51.4*	2.5	3.6
O=c1c(/C=N\NS(=O)(=O)c2ccccc2)coc2ccc(Cl)cc12	8.6	0.2	2.4	58.9*	-11.1	25.8*	49.0*	6.0	9.9
O=C1/C(=C/c2cccs2)Cc2ccccc21	-2.1	-1.7	-1.2	-8.5	4.6	x	x	x	x
COc1ccc(N(Cc2cc3ccccc3[nH]c2=O)S(=O)(=O)c2ccc(C)cc2)cc1	0.9	-0.1	0.0	54.9*	-8.1	21.3	36.4	7.7	9.3
Cc1ccc(OCCN2C(=O)C(=O)c3cc(C)ccc32)cc1	-3.2	0.0	-1.8	-18.0	-2.7	x	x	x	x
Cc1cccc(NC(=O)c2cc(-c3ccco3)nc3ccccc23)n1	17.8	-2.3	-0.7	54.9*	-8.3	27.3*	49.9*	6.9	4.9
COc1cc(CN2CC(=O)N(c3ccccc3Cl)C2=S)cc(OC)c1OC	24.7	6.9	11.2	75.0*	-22.9	49.5*	65.5*	14.2*	18.4
CC(C)CCC(C)NC(=O)Cc1ccc(S(=O)(=O)N2CCOCC2)s1 (stereo unspecified)	1.6	-0.7	0.5	-24.2	-1.6	x	x	x	x
COc1ccc(-c2csc3ncnc(N4CCN(c5ccccc5OC)CC4)c23)cc1	0.8	-2.2	1.8	62.5*	-7.6	27.3*	41.4	4.7	10.4
COc1ccc(NC(=O)Nc2cccc3ccccc23)c(OC)c1	23.6	0.9	1.2	59.4*	-8.7	18.5	42.4	3.2	4.2
NS(=O)(=O)c1ccc(NC(=O)COc2ccc(Cl)cc2)cc1	5.1	1.2	6.5	15.5	-20.8	x	x	x	x
CCOC(=O)Cn1c(=O)oc2cc(S(=O)(=O)N(C)Cc3ccccc3)ccc21	15.6	4.4	4.7	64.7*	-6.0	19.1	47.0	11.3	10.8
COc1ccccc1S(=O)(=O)Cc1ccc(C(=O)N2CCN(c3cccc(Cl)c3)CC2)o1	25.2	5.4	7.5	64.6*	-7.2	40.5*	61.1*	13.4*	11.7
CCOC(=O)C1CCN(C(=O)CNC(=O)c2nn(-c3ccc(OC)c(Cl)c3)c(=O)c3ccccc23)CC1	13.3	-2.0	-1.7	60.6*	-6.6	27.9*	41.9	6.9	6.0
CN(CC(=O)Nc1cc([N+](=O)[O-])ccc1Cl)Cc1ccc(Br)cc1	3.7	-2.7	0.3	11.3	-5.5	x	x	x	x
C=CCn1c(SCC(=O)N(CCOC)c2c(N)n(CC(C)C)c(=O)[nH]c2=O)nc2ccccc21	2.0	-0.7	-0.6	-19.3	-13.9	x	x	x	x
COc1cc2oc3cc(C#Cc4ccc(N)cc4)ccc3c(=O)c2cc1OC	8.4	-1.0	-0.3	51.5*	1.4	28.7*	34.8	3.3	7.1
COCCNC(=O)Cn1nc(-c2ccc(Cl)cc2)c2ccccc2c1=O	1.4	-0.5	1.4	-29.0	-6.5	x	x	x	x
CC(=O)Nc1ccc(OCCCN2CCC(C(O)(c3ccccc3)c3ccccc3)CC2)cc1	2.6	x	x	-0.3	x	x	x	x	x
N#Cc1ccc(OCCCN2CCC(C(O)(C3=CCCC3)c3ccccc3)CC2)cc1 (stereo unspecified)	18.9	x	x	3.3	x	x	x	x	x
CC(C)(C)c1cc(C(=O)NNC(=O)Nc2ccccc2)n(Cc2ccccc2)n1	-1.6	-1.1	0.0	1.2	-1.5	x	x	x	x
COc1cc(CCN(C(=O)c2cc3ccccc3[nH]2)C(c2ccccn2)c2nc3ccccc3[nH]2)cc(OC)c1 (stereo unspecified)	2.8	x	x	16.1	x	x	x	x	x
O=C(CN1C(=O)C2CC=CCC2C1=O)Nc1nc(-c2ccc(F)c(F)c2)cs1 (stereo unspecified)	26.7	3.8	4.5	72.7*	-7.7	31.0*	55.0*	14.3*	18.8
Cc1ccc(OCC(=O)NNC(=S)NC(=O)c2cccs2)c(C)c1	0.5	x	x	-12.0	x	x	x	x	x
SMILES	TAAR1 agonist	OXTR agonist	V1R ag counter	TAAR1 antagonist	OXTR potentiate	TAAR1 nonsel count	TAAR1 antag conf	Ga16 nonsel ag	TAAR1 ag count
COc1ccc(Cl)c(NC(=O)C/C(C)=N/NC(=O)CCc2ccccc2)c1	2.5	-0.9	1.0	-27.6	-10.1	x	x	x	x
Cc1ccc(S(=O)(=O)NNC(=S)NCCc2ccccc2)cc1	34.9	0.0	0.6	-22.2	-9.0	x	x	x	x
C/C(=N\NC(=O)c1ccccc1OCCOc1ccccc1)c1ccccc1F	1.3	x	x	60.3*	x	5.0	33.3	3.3	9.4
CN(C)C(=O)Cn1cc(S(=O)(=O)Cc2ccccc2)c2ccccc21	2.1	-0.4	-0.1	-1.2	-11.1	x	x	x	x
CCN(CC)S(=O)(=O)c1cccc(C(=O)OCC(=O)c2ccc3c(c2)NC(=O)CO3)c1	19.3	18.2	7.7	71.2*	-13.6	42.5*	61.4*	15.3*	12.1
CCN(CC)CCn1c2c(c(SCC(=O)Nc3cc(OC)cc(OC)c3)nc1=O)CCC2	0.3	-0.8	-1.0	-5.7	-3.4	x	x	x	x
CC(=O)c1ccc(NC(=O)COc2ccccc2C(=O)Nc2ccccc2)cc1	11.8	8.6	7.0	73.3*	-14.0	45.0*	67.1*	14.6*	11.2
C/C=C/c1ccc2c(c1)O[C@@H](CN(C)C(=O)c1ccc(F)cc1)[C@@H](C)CN([C@H](C)CO)S2(=O)=O	4.2	x	x	-6.5	x	x	x	x	x
COc1ccccc1/C=N/NC(=O)c1ccccc1Cl	-1.3	-1.0	-0.5	0.9	-9.2	x	x	x	x
O=C(COc1ccccc1)Nc1ccccc1C(=O)NC1CC1	3.2	-0.7	0.4	-0.2	-7.6	x	x	x	x
Cc1cc(-c2nc(C)c(C(=O)NN)s2)no1	2.0	-2.2	2.0	-23.1	-14.9	x	x	x	x
COC(=O)[C@]12C[C@H](CC(=O)NCc3cccc(C(F)(F)F)c3)C(=O)N(CCC3=CCCCC3)C1=C[C@H](C(C)(C)C)O[C@@H]2C	-1.1	x	x	-13.8	x	x	x	x	x
COc1ccc(-n2nc(C(=O)NCC(=O)NCC3COc4ccccc4O3)c3ccccc3c2=O)cc1OC (stereo unspecified)	13.2	1.6	-0.7	57.7*	-4.6	27.4*	49.2*	7.4	4.6
